Test results: ChEMBL document CHEMBL4622978, “Tumor-Activated Benzothiazole Inhibitors of Stearoyl-CoA Desaturase” (J Med Chem, 2020)
The source made the active and inactive calls. No cut-off for these calls is given here.

Columns and labels:
[1] = Cmax in fat of CD-1 female mouse at 10 mg/kg, ip single dose by LC-MS/MS analysis; details: CD-1, mouse
[2] = AUC in lung of CD-1 female mouse at 10 mg/kg, ip single dose by LC-MS/MS analysis; details: CD-1, mouse
[3] = Cmax in lung of CD-1 female mouse at 10 mg/kg, ip single dose by LC-MS/MS analysis; details: CD-1, mouse
[4] = AUC in plasma of CD-1 female mouse at 10 mg/kg, ip single dose by LC-MS/MS analysis; details: CD-1, mouse
[5] = Cmax in plasma of CD-1 female mouse at 10 mg/kg, ip single dose by LC-MS/MS analysis; details: CD-1, mouse
[6] = Half life in human NCI-H2122 cells at 100 nM by LC-MS/MS analysis; type: ADME, cell-based
Summary of the method: (§1)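 H2122 and H1155 pLVX (empty vector) cells, 4000/well, adhered overnight. Then fresh medium with 100 nM prodrug, ±1 μM HET0016 (CYP4A/4F inhibitor), at 37 °C, 5% CO2. At varying times, cells and medium lysed and protein-precipitated with 2 volumes methanol/0.2% formic acid containing internal standard, then spun at 16,000g for 5 min. Parent and demethylated metabolite quantified by LC-MS/MS against standard curves in blank cell lysates.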

[7] = Half life in human NCI-H1155 cells at 100 nM by LC-MS/MS analysis; type: ADME, cell-based
Summary of the method: as §1

[8] = Half life in human NCI-H2122 cells at 100 nM in presence of CYP4F inhibitor HET0016 by LC-MS/MS analysis; type: ADME, cell-based; details: with HET0016 (CYP4F inhibitor), concentration not stated
Summary of the method: as §1

[9] = Drug metabolism in human NCI-H2122 cells assessed as (R)-4-(amino(phenyl)methyl)-N-(6-hydroxybenzo[d]thiazol-2-yl)-benzamide formation at 100 nM by LC-MS/MS analysis; type: ADME, cell-based; details: nci-h2122, 0.1 µM
Summary of the method: as §1

[10] = Drug metabolism in human NCI-H1155 cells assessed as (R)-4-(amino(phenyl)methyl)-N-(6-hydroxybenzo[d]thiazol-2-yl)-benzamide formation at 100 nM by LC-MS/MS analysis; type: ADME, cell-based; details: nci-h1155, 0.1 µM
Summary of the method: as §1

[11] = Drug metabolism in human NCI-H2122 cells assessed as (R)-4-(amino(phenyl)methyl)-N-(6-hydroxybenzo[d]thiazol-2-yl)-benzamide formation at 100 nM by in presence of CYP4F inhibitor HET0016 LC-MS/MS analysis; type: ADME, cell-based; details: nci-h2122, 0.1 µM
Summary of the method: as §1

NCI-H2122 [12] = assay: Antitumor activity against human NCI-H2122 cells xenografted in nod-SCID mouse fed normal chow diet at 20 mg/kg, ip QD for 3 weeks; type: functional, organism-based
Summary of the method: (§2)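 Female NOD-SCID mice, 6–8 weeks, on control diet (4.1% soybean-oil fat) or fat-free diet (0.1% fat). Three days later, 5 × 10⁶ H2122 cells injected subcutaneously into the left flank. At ~100 mm³, randomized to groups of six. Dosing 10 mg/kg BID, 20 mg/kg QD, or vehicle BID (10% DMSO, 10% Kolliphor EL, 80% 50 mM lactic acid pH 3.6) for three weeks. Caliper measurements twice weekly; volume = length × width² × π/6.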

NCI-H2122 [13] = assay: Antitumor activity against human NCI-H2122 cells xenografted in nod-SCID mouse fed normal chow diet at 10 mg/kg, ip BID for 3 weeks; type: functional, organism-based
Summary of the method: as §2

NCI-H2122 [14] = assay: Antitumor activity against human NCI-H2122 cells xenografted in nod-SCID mouse fed fat-free diet at 20 mg/kg, ip QD for 3 weeks; type: functional, organism-based
Summary of the method: as §2

NCI-H2122 [15] = assay: Antitumor activity against human NCI-H2122 cells xenografted in nod-SCID mouse fed fat-free diet at 10 mg/kg, ip BID for 3 weeks; type: functional, organism-based
Summary of the method: as §2

[16] = Drug level in plasma of normal chow diet fed nod-SCID mouse xenografted with NCI-H2122 cells at 20 mg/kg, ip QD for 3 weeks and measured 3 hrs after final dose by LC-MS/MS analysis; type: ADME, organism-based
Summary of the method: (§3)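 Xenografted NOD-SCID mice on control or fat-free diet, dosed for three weeks, euthanized 3 h after the last dose. Plasma and tumor homogenate (3 volumes PBS) mixed with 2 volumes acetonitrile or methanol with 0.15% formic acid and internal standard, then centrifuged. Drug form quantified by LC-MS/MS against spiked blank-matrix standard curves.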

[17] = Drug level in tumor of normal chow diet fed nod-SCID mouse xenografted with NCI-H2122 cells at 20 mg/kg, ip QD for 3 weeks and measured 3 hrs after final dose by LC-MS/MS analysis; type: ADME, organism-based, Neoplasm; details: read-out: Drug uptake
Summary of the method: as §3

[18] = Drug level in plasma of fat-free diet fed nod-SCID mouse xenografted with NCI-H2122 cells at 20 mg/kg, ip QD for 3 weeks and measured 3 hrs after final dose by LC-MS/MS analysis; type: ADME, organism-based
Summary of the method: as §3

[19] = Drug level in tumor of fat-free diet fed nod-SCID mouse xenografted with NCI-H2122 cells at 20 mg/kg, ip QD for 3 weeks and measured 3 hrs after final dose by LC-MS/MS analysis; type: ADME, organism-based, Neoplasm; details: read-out: Drug uptake
Summary of the method: as §3

[20] = Toxicity in normal chow diet fed nod-SCID mouse xenografted with NCI-H2122 cells assessed as effect on behavior at 20 mg/kg, ip QD for 3 weeks; type: organism-based; details: in vivo, 504 h
[21] = Toxicity in normal chow diet fed nod-SCID mouse xenografted with NCI-H2122 cells assessed as effect on appearance at 20 mg/kg, ip QD for 3 weeks; type: organism-based; details: in vivo, 504 h
[22] = Toxicity in normal chow diet fed nod-SCID mouse xenografted with NCI-H2122 cells assessed as effect on body weight at 20 mg/kg, ip QD for 3 weeks; type: organism-based; details: in vivo, 504 h
[23] = Toxicity in fat-free diet fed nod-SCID mouse xenografted with NCI-H2122 cells assessed as effect on behavior at 20 mg/kg, ip QD for 3 weeks; type: organism-based; details: in vivo, 504 h
[24] = Toxicity in fat-free diet fed nod-SCID mouse xenografted with NCI-H2122 cells assessed as effect on appearance at 20 mg/kg, ip QD for 3 weeks; type: organism-based; details: in vivo, 504 h
[25] = Toxicity in fat-free diet fed nod-SCID mouse xenografted with NCI-H2122 cells assessed as effect on body weight at 20 mg/kg, ip QD for 3 weeks; type: organism-based; details: in vivo, 504 h
[26] = Toxicity in normal chow diet fed nod-SCID mouse xenografted with NCI-H2122 cells assessed as effect on behavior at 10 mg/kg, ip BID for 3 weeks; type: organism-based; details: in vivo, 504 h
[27] = Toxicity in normal chow diet fed nod-SCID mouse xenografted with NCI-H2122 cells assessed as effect on appearance at 10 mg/kg, ip BID for 3 weeks; type: organism-based; details: in vivo, 504 h
[28] = Toxicity in normal chow diet fed nod-SCID mouse xenografted with NCI-H2122 cells assessed as effect on body weight at 10 mg/kg, ip BID for 3 weeks; type: organism-based; details: in vivo, 504 h
[29] = Toxicity in fat-free diet fed nod-SCID mouse xenografted with NCI-H2122 cells assessed as effect on behavior at 10 mg/kg, ip BID for 3 weeks; type: organism-based; details: in vivo, 504 h
[30] = Toxicity in fat-free diet fed nod-SCID mouse xenografted with NCI-H2122 cells assessed as effect on appearance at 10 mg/kg, ip BID for 3 weeks; type: organism-based; details: in vivo, 504 h
[31] = Toxicity in fat-free diet fed nod-SCID mouse xenografted with NCI-H2122 cells assessed as effect on body weight at 10 mg/kg, ip BID for 3 weeks; type: organism-based; details: in vivo, 504 h
[32] = Toxicity in fat-free diet fed nod-SCID mouse xenografted with NCI-H2122 cells assessed as body weight loss at 10 mg/kg, ip BID for 3 weeks (reference value: <5%); type: organism-based; details: in vivo, 504 h
[33] = Toxicity in fat-free diet fed nod-SCID mouse xenografted with NCI-H2122 cells assessed as body weight loss at 20 mg/kg, ip QD for 3 weeks (reference value: <5%); type: organism-based; details: in vivo, 504 h
[34] = Toxicity in normal chow diet fed nod-SCID mouse xenografted with NCI-H2122 cells assessed as body weight loss at 10 mg/kg, ip BID for 3 weeks (reference value: <5%); type: organism-based; details: in vivo, 504 h
[35] = Toxicity in normal chow diet fed nod-SCID mouse xenografted with NCI-H2122 cells assessed as body weight loss at 20 mg/kg, ip QD for 3 weeks (reference value: <5%); type: organism-based; details: in vivo, 504 h
[36] = AUC in fat of CD-1 female mouse at 10 mg/kg, ip single dose by LC-MS/MS analysis; details: CD-1, mouse
[37] = Drug level in tumor of nod-SCID mouse xenografted with human NCI-H2122 cells at 20 mg/kg, ip single dose and measured after 7 hrs by LC-MS/MS analysis; details: read-out: Drug uptake

## COc1ccc2nc(NC(=O)c3ccc(C(=O)c4ccccc4)cc3)sc2c1
[1]
  Cmax: 90 µM
[2]
  AUC at 504 h: 2.6 µM·h
[3]
  Cmax: 0.9 µM
[4]
  AUC at 504 h: 0.6 µM·h
[5]
  Cmax: 0.3 µM

## COc1ccc2nc(NC(=O)c3ccc([C@H](N)c4ccccc4)cc3)sc2c1
[6]
  half-life at 0.1 µM: 19 h
[7]
  half-life at 0.1 µM: > 48 h
[8]
  half-life at 0.1 µM: > 48 h
[9]
  Drug metabolism: Metabolite_Detected
[10]
  Drug metabolism: Metabolite_Notdetected
[11]
  Drug metabolism: Metabolite_Notdetected
NCI-H2122 [12]
  Activity: Active
NCI-H2122 [13]
  Activity: Active
NCI-H2122 [14]
  Activity: Active
NCI-H2122 [15]
  Activity: Active
[16]
  concentration at 3 h: > 5 µM
[17]
  concentration at 3 h: > 5 µM
[18]
  concentration at 3 h: > 5 µM
[19]
  concentration at 3 h: > 5 µM
[20]
  Activity: Non-Toxic
[21]
  Activity: Non-Toxic
[22]
  Activity: Non-Toxic
[23]
  Activity: Non-Toxic
[24]
  Activity: Non-Toxic
[25]
  Activity: Non-Toxic
[26]
  Activity: Non-Toxic
[27]
  Activity: Non-Toxic
[28]
  Activity: Non-Toxic
[29]
  Activity: Non-Toxic
[30]
  Activity: Non-Toxic
[31]
  Activity: Non-Toxic
[32]
  Activity: 17%
[33]
  Activity: 7%
[34]
  Activity: 13%
[35]
  Activity: 5%
[4]
  AUC at 504 h: 1.6 µM·h
[5]
  Cmax: 0.9 µM

## N[C@H](c1ccccc1)c1ccc(C(=O)Nc2nc3ccccc3s2)cc1
[9]
  Drug metabolism: Metabolite_Detected

## COc1ccc2nc(NC(=O)c3ccc(C(O)c4ccccn4)cc3)sc2c1 (racemic)
[36]
  AUC at 504 h: 70 µM·h
[1]
  Cmax: 120 µM
[2]
  AUC at 504 h: 17 µM·h
[3]
  Cmax: 26 µM
[4]
  AUC at 504 h: 9.6 µM·h
[5]
  Cmax: 11 µM

## COc1ccc2nc(NC(=O)c3ccc(C(N)c4ccccc4)cc3)sc2c1 (racemic)
[36]
  AUC at 504 h: 77 µM·h
[1]
  Cmax: 94 µM
[2]
  AUC at 504 h: 160 µM·h
[3]
  Cmax: 61 µM
[4]
  AUC at 504 h: 3 µM·h
[5]
  Cmax: 1.5 µM
[37]
  concentration at 7 h: 7 µM
